ChEMBL document CHEMBL3085648, “Enhancement of kinase selectivity in a potent class of arylamide FMS inhibitors” (Bioorg Med Chem Lett, 2013)

How the values were obtained:
[1] = target: Mast/stem cell growth factor receptor Kit (Homo sapiens, UniProt P10721); experiment: Inhibition of KIT (unknown origin)
[2] = (§1) Metabolic stability in human liver microsomes assessed as compound remaining after 10 mins; type: ADME; settings: liver microsomes, read-out: Stability
Procedure, shortened: (§2)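 Compound was incubated with human, mouse or rat liver microsomal preparations. Stability is the percent of compound remaining after 10 min.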

Mus musculus = experiment: Inhibition of CSF-1-induced c-fos gene expression in mouse spleen at 20 mg/kg, po after 6 hrs; type: functional
Procedure, shortened: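 In the mouse pharmacodynamic model, compound was given orally. Spleen c-fos mRNA induced by an iv injection of CSF-1 was measured 6 or 8 h after dosing.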

[3] = Metabolic stability in rat liver microsomes assessed as compound remaining after 10 mins; type: ADME; settings: read-out: Stability; procedure, shortened: as §2
Liver microsome = experiment: as §1; type: ADME; settings: microsomes, 10 min; procedure, shortened: as §2
[4] = Terminal half life in Sprague-Dawley rat at 5 mg/kg, po; type: ADME, organism-based; set-up: dose 5 mg/kg, route oral; settings: in vivo, read-out: beta t1/2 (converted)
[5] = Tmax in Sprague-Dawley rat at 5 mg/kg, po; type: ADME, organism-based; set-up: dose 5 mg/kg, route oral; settings: in vivo
[6] = Systemic clearance in Sprague-Dawley rat at 1 mg/kg, iv; type: ADME, organism-based; set-up: dose 1 mg/kg, route intravenous; settings: in vivo
[7] = AUC in Sprague-Dawley rat at 5 mg/kg, po; type: ADME, organism-based; set-up: dose 5 mg/kg, route oral; settings: plasma
[8] = Cmax in Sprague-Dawley rat at 5 mg/kg, po; type: ADME, organism-based; set-up: dose 5 mg/kg, route oral; settings: in vivo
[9] = Oral bioavailability in Sprague-Dawley rat at 5 mg/kg; type: ADME, organism-based; settings: in vivo
[10] = Volume of distribution in Sprague-Dawley rat at 1 mg/kg, iv; type: ADME, organism-based; set-up: dose 1 mg/kg, route intravenous; settings: in vivo

Mast/stem cell growth factor receptor Kit, sequence (P10721 whole entry): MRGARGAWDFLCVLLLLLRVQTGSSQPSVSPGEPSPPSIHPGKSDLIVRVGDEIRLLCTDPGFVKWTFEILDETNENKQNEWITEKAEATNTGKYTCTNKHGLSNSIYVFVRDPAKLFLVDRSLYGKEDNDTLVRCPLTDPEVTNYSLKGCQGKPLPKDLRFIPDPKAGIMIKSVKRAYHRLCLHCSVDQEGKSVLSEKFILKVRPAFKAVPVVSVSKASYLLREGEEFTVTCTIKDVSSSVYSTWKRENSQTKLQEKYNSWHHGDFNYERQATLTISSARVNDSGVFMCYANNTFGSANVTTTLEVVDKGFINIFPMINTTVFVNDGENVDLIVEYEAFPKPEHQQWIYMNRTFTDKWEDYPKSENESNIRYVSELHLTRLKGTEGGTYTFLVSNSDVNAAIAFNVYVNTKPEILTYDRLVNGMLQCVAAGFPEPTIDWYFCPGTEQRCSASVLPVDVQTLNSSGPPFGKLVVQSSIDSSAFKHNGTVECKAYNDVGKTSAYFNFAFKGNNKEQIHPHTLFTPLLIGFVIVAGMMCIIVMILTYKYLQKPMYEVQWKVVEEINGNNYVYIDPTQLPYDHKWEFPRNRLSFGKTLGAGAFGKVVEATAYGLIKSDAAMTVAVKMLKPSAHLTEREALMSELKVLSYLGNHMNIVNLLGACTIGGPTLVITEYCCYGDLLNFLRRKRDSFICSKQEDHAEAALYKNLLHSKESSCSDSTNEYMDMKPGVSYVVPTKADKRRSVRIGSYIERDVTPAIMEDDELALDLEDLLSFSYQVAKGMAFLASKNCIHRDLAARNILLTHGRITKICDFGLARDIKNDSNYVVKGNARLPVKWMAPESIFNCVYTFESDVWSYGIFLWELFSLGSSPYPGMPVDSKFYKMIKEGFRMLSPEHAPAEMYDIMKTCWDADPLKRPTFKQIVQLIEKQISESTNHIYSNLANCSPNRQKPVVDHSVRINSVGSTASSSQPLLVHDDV

IC50 [1] [nM]	remaining at 10 min [2] [%]	remaining at 10 min [3] [%]	Stability (Liver microsome)	half-life [4] [h]	Tmax [5] [h]	clearance [6] [mL/min/kg]	AUC [7] [ng·h/mL]	Cmax [8] [nM]	bioavailability [9] [%]	Vd [10] [L/kg]	Compound	inhibition in vivo at 20 mg/kg (Mus musculus) [%]
110	35	39	–	–	–	–	–	–	–	–	COCCNCC(C)(C)c1ccc(NC(=O)c2nc(C#N)c[nH]2)c(C2=CCC(C)(C)CC2)c1	0
40	–	–	ND(Insoluble)	–	–	–	–	–	–	–	CC(=O)N1CCN(C(C)(C)c2ccc(NC(=O)c3nc(C#N)c[nH]3)c(C3=CCC(C)(C)CC3)c2)CC1	–
–	–	–	–	6.5	2.8	34	690	210	31	7.6	CC1(C)CC=C(c2cc(C(C)(C)N3CCN(CCO)CC3)ccc2NC(=O)c2nc(C#N)c[nH]2)CC1.Cl	–
